Data on 15 compounds can be found in ChEMBL document CHEMBL6078650, “A Phenotypic High-Throughput Screen Identifies Small Molecule Modulators of Endogenous RGS10 in BV-2 Cells” (J Med Chem, 2024).

As usually defined, the EC50 is the concentration needed to bring the measured effect to its halfway point.

Structures are written as SMILES. The source made the active and inactive calls. The rule behind the calls is not given here.

Assay [1] is described as follows: Reversal of IFNgamma-induced RGS10 silencing in mouse single close BV-2 cells assessed as IFN response measured after 24 hrs by Nano-Glo HiBit Lytic detection assay relative to control. Type of assay: functional. The arrangement: concentration or dose not given beside the values. The method, boiled down:
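HiBiT-tagged BV-2-RGS10 clone treated with compound at 20 μM plus IFNγ 10 ng/mL for 24 h at 37 °C; viability by GF-AFC fluorescence, then HiBiT lytic luminescence; signal normalized RLU/RFU, expressed as % of IFNγ-alone signal; four independent experiments in triplicate, one-way ANOVA with Dunnett's test.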
For orientation: With HiBiT, luminescence reflects the tagged protein that the partner subunit can reach.

Assay [2] is described as follows: (§1) Reversal of LPS-induced RGS10 silencing in mouse single close BV-2 cells assessed as RGS10 protein level by measuring LPS response measured after 24 hrs by Nano-Glo HiBit Lytic detection assay. Type of assay: functional. Details: concentration or dose not given beside the values. The method, boiled down:
(§2)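 HiBiT-knock-in BV-2 single clone exposed to LPS at 10 ng/mL final for 24 h at 37 °C in phenol red-free assay medium; RGS10-HiBiT measured by Nano-Glo HiBiT lytic detection (LgBiT 1:100, substrate 1:50), luminescence read after 15 min at room temperature.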

Assay [3] can be described thus: Induction of RGS10 expression in mouse single close BV-2 cells assessed as RGS10 protein level by measuring luminescence signal measured after 24 hrs by Nano-Glo HiBit Lytic detection assay. Type of assay: functional. Details: concentration or dose not given beside the values. The method, boiled down:
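BV-2-RGS10-HiBiT single-clone cells (CRISPR HiBiT tag at RGS10 C-terminus) in phenol red-free DMEM, 10% ultralow IgG FBS; IFNγ 10 ng/mL final plus compound 1–100 μM, 24 h, 37 °C. GF-AFC viability fluorescence (390/505) read first, then Nano-Glo HiBiT lytic luminescence (LgBiT 1:100, substrate 1:50); RLU/RFU expressed as % of IFNγ alone; 4 independent experiments in triplicate.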

The subject of assay [4] is BV-2. Description: Reversal of IFNgamma-induced inflammatory gene expression in mouse single close BV-2 cells assessed as reversal of COX-2 expression at 20 uM measured after 24 hrs by qRT-PCR analysis. Type of assay: functional, cell-based. The method, boiled down: (§3)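 BV-2 cells treated 24 h with IFNγ 10 ng/mL with or without compound at 20 μM; iNOS, COX-2 and TNFα mRNA measured by one-step qRT-PCR (100 ng RNA template, 0.4 μM primers, 40 cycles), Cq read each cycle.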
For orientation: Real-time PCR tracks product formation cycle by cycle.

The test system of assay [5] is BV-2. Description: Reversal of IFNgamma-induced RGS10 silencing in mouse single close BV-2 cells assessed as increase in of RGS10 mRNA level measured after 24 hrs by qRT-PCR analysis. Type of assay: functional, cell-based. The settings on record: dose 0.5-20 µM. The method, boiled down: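 Parental BV-2 cells given IFNγ 10 ng/mL for 24 h with compound 0.5–20 μM; RGS10 mRNA by one-step qRT-PCR (100 ng RNA, 0.4 μM primers; RT 55 °C 10 min, 40 cycles 95 °C/60 °C), Cq values with melt curve.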

Assay [6] concerns BV-2. Description: Reversal of IFNgamma-induced inflammatory gene expression in mouse single close BV-2 cells assessed as reversal of iNOS expression at 20 uM measured after 24 hrs by qRT-PCR analysis. Type of assay: functional, cell-based. The method, boiled down:
as §3

The test system of assay [7] is BV-2. Kind of assay: Reversal of IFNgamma-induced inflammatory gene expression in mouse single close BV-2 cells assessed as reversal of TNFalpha expression at 20 uM measured after 24 hrs by qRT-PCR analysis. Type of assay: functional, cell-based. The method, boiled down: as §3
In assay [8] the test system is BV-2. Description: Reversal of IFNgamma-induced RGS10 silencing in mouse single close BV-2 cells assessed as suppression of RGS10 protein level at 20 uM measured after 48 hrs by Western blot analysis. Type of assay: functional, cell-based. The method, boiled down: (§4)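 Parental BV-2 cells, IFNγ 10 ng/mL with compound 20 μM for 24 h or 48 h; lysates in Tris/NaCl/Triton/SDS buffer with protease inhibitors, equal protein on 12% SDS-PAGE, goat anti-RGS10 (1:1,000) with β-actin or GAPDH loading control, infrared secondary detection; four independent experiments in duplicate.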

Assay [9] can be described thus: Reversal of IFNgamma-induced RGS10 silencing in mouse single close BV-2 cells assessed as RGS10 protein level by measuring luminescence signal measured after 24 hrs by Nano-Glo HiBit Lytic detection assay. The settings on record: BV-2, 24 h.
Assay [10] has as its system BV-2. Description: Reversal of IFNgamma-induced RGS10 silencing in mouse single close BV-2 cells assessed as suppression of RGS10 protein level at 20 uM measured after 24 hrs by Western blot analysis. Type of assay: functional, cell-based. The method, boiled down:
as §4
For orientation: In western blotting, separated proteins are transferred to a membrane and probed.

In assay [11] the test system is BV-2. The assay is described as §1. Type of assay: functional. Details: concentration or dose not given beside the values. A digest of the protocol: as §2

For the compound `COc1cccc(CNC(=O)c2ccc3c(Cl)c4c(nc3c2)CCCC4)c1`, the Activity was 141.3% in assay [1], 97.4% in assay [2] and 104.6% in assay [3].

Take `O=C(Nc1ccc(F)cc1)c1cc2n(n1)CC(c1ccc3c(c1)OCO3)OC2` (centres undefined): the Activity in [1] came to 123.2%; in assay [2], 105.3%; in assay [3] it was 113.8%.

As to `COc1ccc(C2NC(=O)N(CC(=O)N3CCCCCC3)C3=C2C(=O)OC3)cc1` (centres undefined), the results for the Activity in [1], in assay [2] and in assay [3] were 102.4%, 87.4% and 104.8%, respectively.

As to `CCc1cc(-c2csc(S(=O)(=O)Nc3ccc(C)cc3Br)c2)on1`, the Activity in [1] is on record as 206.2%; in the assay with BV-2 [5] it was “Dose-dependent-effect; Significant Reversal Achieved At > 5 Um”; in [2], 104.1%; in [3] it was 76.8%. For the same compound, the result with BV-2 [4], in the assay with BV-2 [6] and in the assay on BV-2 [8] was Active. Moreover, the outcome in the assay with BV-2 [7] and with BV-2 [10] was inactive. In addition, the EC50 in assay [9] amounted to 33.6 µM.

For the compound `Cc1cccc(-n2c(=O)c3c(cc(C)n3C)n(CC(=O)Nc3ccc(C(F)(F)F)cc3)c2=O)c1`, the Activity in assay [1] is 145.1%; in assay [2] it was 113.8%; in [3], 95.9%.

On to `CCOc1ccc(-c2nc(C3CC(=O)N(c4ccc(C)cc4)C3)no2)cc1` (centres undefined), for which the Activity amounted to 97.4% in [1], 104.7% in assay [2] and 85.6% in assay [3].

Turning to `COCCOC1CCN(C(=O)Nc2ccc(C(=O)OC)cc2)CC1`, the Activity in assay [1] was 106.7%; in assay [2], 121.7%; in [3], 101.2%.

Consider `O=C(CN1C(=O)NC(c2ccc(Cl)cc2)C2=C1COC2=O)Nc1ccc(F)c(F)c1` (centres undefined), for which the Activity in assay [1] was 171.6%; in assay [2], 84.1%; in assay [3], 69.6%. Also, in the assay with BV-2 [6], the outcome was Active. The result in the assay on BV-2 [7] and with BV-2 [10] was inactive. In [9], the EC50 is 23.5 µM.

For `CC1=NS(=O)(=O)N(C)C=C1C(=O)OCc1nc(-c2cccc(F)c2)no1`, the Activity in assay [1] is recorded as 94.3%; in [2], 90.3%; in assay [3] it was 78.9%.

Take `O=C(CN1C(=O)NC(c2ccc(Cl)cc2)C2=C1COC2=O)Nc1cc(F)cc(F)c1` (centres undefined): the Activity in assay [1] amounted to 186.7%; in [2] it was 80.4%; in assay [3], 56.8%. In the assay on BV-2 [6], the outcome was Active. Moreover, the outcome in the assay with BV-2 [7] and in the assay with BV-2 [10] was inactive. Besides, the EC50 in [9] worked out at 31.2 µM.

Regarding `Cc1cc(C)cc(Nc2nc(C)cc(=O)n2CC(=O)Nc2cccc(C#N)c2)c1`, the values for the Activity in assay [1], in assay [2] and in [3] were 102.4%, 105.8% and 116.1%, respectively.

`Cc1ccc(-n2c(=O)c3c(cc(C)n3C)n(CC(=O)Nc3ccc(Br)cc3F)c2=O)cc1`: the Activity in assay [1] is reported as 90.1%; in assay [3], 156.8%. Also, the result with BV-2 [11] was inactive.

As for `Cc1oc(-c2ccc(Cl)cc2)nc1CN1CCCC(C(=O)N2CCN(C(=O)c3ccco3)CC2)C1` (centres undefined), the results for the Activity in [1], in assay [2] and in assay [3] were 172.8%, 116.9% and 101.8%, respectively. The outcome in the assay on BV-2 [6] was Active. The outcome in the assay with BV-2 [7] and in the assay with BV-2 [10] was inactive. Besides, in [9], the EC50 stood at 78.8 µM.

Regarding `Cc1cc(C)c2c(=O)cc(CN(Cc3ccccc3)Cc3ccco3)[nH]c2c1`, the Activity in assay [1] is recorded as 230.6%; in assay [2], 92.8%; in [3], 98.5%. For the same compound, the outcome in the assay with BV-2 [4] and with BV-2 [6] was Active. The result with BV-2 [7] and in the assay on BV-2 [10] was inactive. The EC50 in [9] was found to be 13.8 µM.

With `CCNc1ncnc2sc3c(c12)CCN(Cc1ccncc1)C3`, the Activity in assay [1] is given as 94%; in [2] it was 89.5%; in assay [3], 97.1%.
